Screens (PubChem)
SIRT5 inh = sirtuin-5 (human) deacylase inhibition; inhibition, % at 15 µM; Purified SirT5, succinyl-peptide AMC, trypsin-coupled fluorescence; AID 652115; 330,000 tested, 1.1% active; in the data active means inhibition above about 15%
Target sequence (Q9NXA8 whole entry, looked up): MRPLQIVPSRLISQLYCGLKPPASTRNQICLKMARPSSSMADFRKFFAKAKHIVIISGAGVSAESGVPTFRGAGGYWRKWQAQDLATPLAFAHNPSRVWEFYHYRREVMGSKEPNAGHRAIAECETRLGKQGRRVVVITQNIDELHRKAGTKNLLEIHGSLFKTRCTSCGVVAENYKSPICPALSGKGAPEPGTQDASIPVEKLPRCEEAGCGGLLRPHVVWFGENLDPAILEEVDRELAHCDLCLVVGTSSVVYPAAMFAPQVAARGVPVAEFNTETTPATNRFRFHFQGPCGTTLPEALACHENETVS
Ecoli rRNA inh = inhibitors of bacterial rRNA selective over humanized ribosomes | E. coli WT GFP vs humanized-ribosome RFP mutants, fluorescence, 24 h; hits give low values; DMSO median 0, no signal -100 | GFP signal change (wild-type ribosome), % (test concentration not listed) | 350,000 tested, 1.6% active | AID 720706;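 active means significant combined selectivity score with lowered wild-type GFP, culture density cut under 30%, mutant RFP and density less affected; inactive means any of these conditions unmet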
S100A4 MyoIIA = S100A4-myosin IIA interaction inhibition; inhibition, % at 10.7 µM; S100A4/TAMRA-MyoIIA peptide fluorescence polarization; AID 652163; 360,000 tested, 0.14% active;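 active means mean inhibition of at least 70% across replicates, with every replicate also reaching that level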
Target sequence (P26447 whole entry, looked up): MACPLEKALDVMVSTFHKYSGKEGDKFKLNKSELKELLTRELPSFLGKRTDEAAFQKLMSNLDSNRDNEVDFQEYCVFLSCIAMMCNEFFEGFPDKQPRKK
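Material: S100A4 monomer protein | Medium: HEPES pH 7.2 with CaCl2, KCl, NaCl, DTT, Triton | Reagent: Labelled myosin peptide probe, 5 nM | Doses: One dose per compound | Times: 5 min incubation before reading | Benchmarks: Neutral control DMSO, positive control TFP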
Cneo AK release = causes C. neoformans cell lysis; adenylate kinase release luminescence, 4 h; normalised: neutral wells 0, clomiphene wells 100; lysis activity, % at 15 µM; 360,000 tested, 0.2% active; AID 651654;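 active means mean lysis activity across replicates of at least 80%, whatever share of replicates individually reach that level; inactive means mean lysis activity below 80%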
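Material – log-phase Cryptococcus neoformans yeast cells · Input – 5 × 10^6 yeast cells/mL · Medium – fresh YPD growth medium · Doses – single compound concentration per well · Timing – static 4 h at 37 °C with compound, 1 h detection · Detection – adenylate kinase release luminescence · Read-out – signal increase indicating cell lysis · Control set – Clomiphene as positive lysis control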
PGC1a acetyl inh = lowers PGC1a acetylation signal in U2OS cells | 350,000 tested, 0.17% active | AlphaScreen anti-acetyl-lysine; with virally co-expressed GCN5 acetyltransferase | inhibition, % at 15.6 µM;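 active means every replicate shows inhibition of at least 40%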;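 further: 0% = neutral control wells and 100% = positive control wells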
C2C12 statin = suppressors of simvastatin-induced myotoxicity in C2C12 myotubes. ATP luminescence, 48 h; scaled: DMSO 0, geranylgeraniol control 100. rescue of ATP level, % at 7.49 µM. 330,000 tested, 0.78% active. AID 602340;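 active means mean ATP rescue above about 67%, or every replicate alone reaching that limit, limit read from the data, passing the limit was not always enough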;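 further: myotubes were challenged with 10 µM simvastatin during compound exposure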
The depositor's hits bear a star; u = inconclusive; x = not tested or not shown. Hits are enriched below; roughly 3% of the tested compounds scored in any of these assays.

SMILES	SIRT5 inh	Ecoli rRNA inh	S100A4 MyoIIA	Cneo AK release	PGC1a acetyl inh	C2C12 statin
CC1=C(C(=O)N2CCOCC2)CC(CC(=O)NCCCN(C)C)C(=O)N1CCC1=CCCCC1 (centres undefined)	0	12	-3	-1	10	7
COc1ccc(COc2ccccc2C(N)=O)cc1F	-2	-1	-6	3	-10	109*
COc1cc(OC)cc(C(=O)N[C@H](C(=O)OCC(=O)Nc2ccc(C)cc2C)C(C)C)c1	4	-8	4	-2	x	x
Cc1nnc(SCC(=O)Nc2ncc3c(n2)CC(c2ccccc2)CC3=O)s1 (centres undefined)	28*	20	0	3	0	-6
CN(Cc1ccc(F)cc1)C(=O)CCc1nnc(-c2ccccc2)o1	-5	-5	-4	x	-1	x
COc1ccc(C(=O)C2CCN(C(=S)NCCc3ccccc3)CC2)cc1	16*	5	-8	x	-6	x
O=C(CSc1ccc(-c2ccncc2)nn1)N1CCN(c2ccccc2)CC1	0	6	2	1	5	2
CCC(=O)Nc1cccc(NC(=O)c2cc3ccccc3o2)c1	x	x	x	-5	-6	-4
CC(=O)NS(=O)(=O)c1ccc(N2C(=O)c3ccccc3C2=O)cc1	15*	-6	6	x	x	x
O=C(Cc1ccncc1)NCC[C@@H]1CC[C@@H](NC(=O)Nc2ccc(F)cc2)[C@@H](CO)O1	-3	0	-7	5	-2	0
CCCc1ccc(-c2cc(NC(=O)CSc3nnc(N)s3)n(-c3ccccc3)n2)cc1	20*	-9	8	-6	-13	-14
O=C(CSc1nc2cc(Cl)ccc2s1)c1ccco1	-13	-21*	1	-1	-7	-11
COc1ccc(OCC(=O)N/N=C2\CCCCc3ccccc32)cc1	-3	-29*	-7	x	x	x
ON(CCc1ccncc1)Cc1ccccc1	x	13	72*	-2	-8	-1
C[C@H](CO)N1C[C@H](C)[C@H](CN(C)S(=O)(=O)c2cccs2)OCCCC[C@H](C)Oc2ccc(NC(=O)Nc3ccc(F)cc3)cc2C1=O	2	-1	-10	-3	6	u
Cc1ccc(-n2[nH]c(C)c(/C=N/c3ccccn3)c2=O)cc1	-5	9	-3	-1	-4	-45
CN(C)c1ccc(/C=N/NC(=O)c2nnn(-c3nonc3N)c2CN(C)c2ccccc2)cc1	17*	6	-2	2	4	2
O=C(C[C@H]1C=C[C@@H](NC(=O)c2cccnc2)[C@H](CO)O1)NCc1ccncn1	8	2	-1	x	-3	x
COc1ccc(NC(=O)N(C)C[C@H]2Oc3ccc(NS(=O)(=O)c4ccc(OC)cc4)cc3CC(=O)N([C@H](C)CO)C[C@H]2C)cc1	20*	2	-12	-3	-13	28
C[C@@H]1CN([C@H](C)CO)S(=O)(=O)c2ccc(C3=CCCCC3)cc2O[C@H]1CN(C)C(=O)C1CC1	2	-2	-2	-1	-10	-22
O=C(O)CCCN1C(=O)/C(=C/C=C/c2ccco2)SC1=S	32*	9	-26	x	x	x
CCC(=O)N1C[C@H](C)[C@H](OC)CN(C)C(=O)c2cc(NC(=O)Nc3cccc(F)c3)ccc2OC[C@H]1C	1	x	-3	-2	1	-1
C[C@@H]1CN([C@H](C)CO)C(=O)c2cc(NC(=O)Cn3cnnn3)ccc2O[C@H]1CN(C)Cc1ccc(C(F)(F)F)cc1	-7	-2	-8	-10	6	36
O=C(NCc1ccccc1)[C@@H]1CCCN1C(=O)[C@@H](NS(=O)(=O)c1ccc(F)cc1F)c1ccccc1	0	-4	-2	x	x	x
O=C(C[n+]1cc(-c2ccc(Cl)cc2)n2c1CCC2)N1c2ccccc2Sc2ccccc21	x	x	x	0	x	x
O=C1C(Sc2ccccc2)=C[C@@]2(O)CC[C@@H](O)[C@]1(Sc1ccccc1)[C@H]2O	x	-23*	2	x	x	x
